Data set [1] is described as follows: Selectivity index, ratio of CC50 for human MT4 cells to EC50 for HIV1 3B. The class given is functional. In short, it runs like this:
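Ratio CC50/EC50 from parallel MT-4/MTT assays. CC50 comes from uninfected MT-4 cells and EC50 from MT-4 cells infected with 100–300 CCID50 of HIV-1 IIIB. Both assays used 5-fold serial dilutions.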

The target in data set [2] is T1, Human immunodeficiency virus type 1 integrase (Human immunodeficiency virus 1, UniProt Q7ZJM1). Description: Inhibition of HIV1 integrase using labelled U5A/U5B double stranded DNA substrate.
The next data set concerns the target Albumin (Bos taurus, UniProt P02769). As to the kind of experiment: Binding affinity to BSA by fluorescence quenching assay. The data set is classed as ADME. As to conditions: cattle, isolated protein. In short, it runs like this: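 BSA tryptophan fluorescence quenching at pH 7.4 on binding of the compound. Data fitted as Stern–Volmer plots, and the slope of the linear fit was taken as the quenching constant.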

Data set [3] has as its target T1, Human immunodeficiency virus type 1 integrase. As to the kind of experiment: Inhibition of HIV1 integrase using labelled oligonucleotide substrate in presence of bovine serum albumin by ELISA. (An ELISA detects its analyte on a solid surface through an enzyme-linked reagent.)
Data set [4] shares this target. Description: Inhibition of HIV1 integrase strand transfer activity using labelled oligonucleotide substrate by ELISA.
Data set [5] has the same target. Description: Inhibition of HIV1 integrase 3'-processing activity using labelled oligonucleotide substrate by ELISA.
Data set [6] can be described thus: Cytotoxicity against human MT4 cells by MTT method. The class given is cell-based. In short, it runs like this:
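Uninfected MT-4 lymphocytes run in parallel with the antiviral assay, with 5-fold serial compound dilutions. Viability read by MTT reduction to formazan, measured spectrophotometrically. CC50 = concentration reducing MT-4 viability by 50%.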

The target of data set [7] is T1, Human immunodeficiency virus type 1 integrase. As to the kind of experiment: Inhibition of HIV1 integrase using labelled oligonucleotide substrate by ELISA.
The test system of data set [8] is Human immunodeficiency virus 1. Description: Antiviral activity against HIV1 3B infected in human MT4 cells assessed as reduction of virus-induced cytopathogenicity by MTT assay. The data set is classed as functional, organism-based. As to conditions: Human immunodeficiency virus 1, 3B. In short, it runs like this: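 MT-4 lymphocytes infected with 100–300 CCID50 of HIV-1 IIIB stock (CCID50 titrated on MT-4 cells), in the presence of 5-fold serial compound dilutions. Protection against virus-induced cytopathic effect read by MTT reduction to formazan, measured spectrophotometrically. EC50 = concentration giving 50% protection against CPE.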
On the technique in general: Cytopathic effects are the visible damage that an infection or toxin causes in cultured cells.

Data set [9] has as its target Human immunodeficiency virus type 1 reverse transcriptase (Human immunodeficiency virus 1, UniProt Q72547). As to the kind of experiment: Inhibition of HIV1 reverse transcriptase.

The structures appear in SMILES notation.

The values that follow come from ChEMBL document CHEMBL1144714, “Reaction of rosmarinic acid with nitrite ions in acidic conditions: discovery of nitro- and dinitrorosmarinic acids as new anti-HIV-1 agents” (J Med Chem, 2008).

T1 sequence (Q7ZJM1 whole entry): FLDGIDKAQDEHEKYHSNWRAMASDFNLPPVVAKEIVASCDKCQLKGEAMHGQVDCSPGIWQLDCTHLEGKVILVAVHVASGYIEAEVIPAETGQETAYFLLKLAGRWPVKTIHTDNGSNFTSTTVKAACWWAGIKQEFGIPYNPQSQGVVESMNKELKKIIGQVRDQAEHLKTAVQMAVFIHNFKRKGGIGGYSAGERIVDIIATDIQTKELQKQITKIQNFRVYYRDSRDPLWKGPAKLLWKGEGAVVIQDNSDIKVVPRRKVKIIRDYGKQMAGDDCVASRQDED
Chain of Albumin (P02769 whole entry): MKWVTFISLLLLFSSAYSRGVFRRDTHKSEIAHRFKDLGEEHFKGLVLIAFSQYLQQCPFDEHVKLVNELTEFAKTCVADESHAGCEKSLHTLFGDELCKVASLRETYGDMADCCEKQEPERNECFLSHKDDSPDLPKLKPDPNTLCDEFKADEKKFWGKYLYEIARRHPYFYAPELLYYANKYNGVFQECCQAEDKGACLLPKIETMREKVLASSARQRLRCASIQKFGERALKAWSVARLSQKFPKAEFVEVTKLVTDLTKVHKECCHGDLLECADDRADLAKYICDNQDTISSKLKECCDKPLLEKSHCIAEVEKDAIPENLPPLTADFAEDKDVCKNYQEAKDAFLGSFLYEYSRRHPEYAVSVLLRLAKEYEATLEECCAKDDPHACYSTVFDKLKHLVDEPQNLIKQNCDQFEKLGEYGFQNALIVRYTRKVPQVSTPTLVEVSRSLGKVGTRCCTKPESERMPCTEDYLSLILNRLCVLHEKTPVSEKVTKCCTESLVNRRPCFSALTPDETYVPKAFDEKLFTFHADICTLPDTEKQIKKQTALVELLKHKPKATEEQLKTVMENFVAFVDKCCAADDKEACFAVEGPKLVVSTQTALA

Take `O=C(/C=C/c1ccc(O)c(O)c1)O[C@H](Cc1cc(O)c(O)cc1[N+](=O)[O-])C(=O)O`: in data set [1], the “Ratio CC50/EC50” value is reported as 4. In addition, the IC50 was 0.026 µM in data set [2]; 54.7 µM in data set [3]; 3.7 µM in data set [4]; above 247 µM in [5]; 1.4 µM in data set [7]. In addition, the K on Albumin is on record as 17460 10^3/M. Besides, the CC50 in [6] was found to be 160 µM. For the same compound, the EC50 in data set [8] was found to be 39 µM.

Consider `O=C(/C=C/c1cc(O)c(O)cc1[N+](=O)[O-])O[C@H](Cc1cc(O)c(O)cc1[N+](=O)[O-])C(=O)O`, for which the “Ratio CC50/EC50” value in [1] came to 3.8. For the same compound, the IC50 is 0.03 µM in data set [2]; 20.8 µM in [3]; 0.07 µM in data set [4]; 52.2 µM in data set [5]; 0.15 µM in [7]. Moreover, on Albumin, the K is 3300 10^3/M. The compound also displayed a half-maximal cytotoxic concentration (CC50) in [6] of 45.5 µM. The 50% effective concentration (EC50) in [8] was 12 µM.

Consider `O=C(NCc1ccc(F)cc1)c1nc(N2CCCCS2(=O)=O)c2cccnc2c1O`, for which, in data set [1], the “Ratio CC50/EC50” value was 457. This compound also showed a CC50 in data set [6] of 2.2 µM.

For `O=C(/C=C/c1ccc(O)c(O)c1)O[C@H](Cc1ccc(O)c(O)c1)C(=O)O` [ROSMARINIC ACID], the IC50 in data set [3] is 63.5 µM; in [9], 100 µM. The cytotoxic concentration (CC50) in data set [6] worked out at 55 µM. Moreover, the 50% effective concentration (EC50) in [8] was above 55 µM.

For orientation: IC50 means the midpoint of a concentration-inhibition curve. One may read the CC50 as the concentration giving 50% cytotoxicity. A higher CC50 goes with lower toxicity to the cells. What is called EC50 is the concentration giving half of the maximal effect.
